Experimental data as given in publication PMC9305210 (British Journal of Clinical Pharmacology, 2022).

Assay: Safety and tolerability
Type: in vivo, human
Conditions: for tolerability: 100‐400 mg/day for up to 14 days, healthy subjects; for TEAE leading to discontinuation: one subject
Summary of the method: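 Randomized, double-blind, placebo-controlled; cohorts of 8 (6:2) healthy adults given oral solution daily for a planned 14 days after ≥8 h fast, confined on site days −3 to 15 plus 1 follow-up day. Monitoring covered AEs, physical examination, BMI, vital signs, ECG and clinical laboratory tests. Subjects with ≥1 treatment-emergent AE counted across all subjects receiving at least one dose.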

[1] = Soticlestat total, n = 30, listed as soticlestat

O=C(c1cccnc1-c1ccncc1)N1CCC(O)(Cc2ccccc2)CC1 [Soticlestat, soticlestat]
Number of subjects (%) with SAEs (100 mg QD, n = 6): 0 | Number of subjects (%) with TEAEs (100 mg QD, n = 6): 0 | Number of subjects (%) with TEAEs: Leading to discontinuation (100 mg QD, n = 6): 0 | Number of subjects (%) with TEAEs: Mild (100 mg QD, n = 6): 0 | Number of subjects (%) with TEAEs: Moderate (100 mg QD, n = 6): 0 | Number of subjects (%) with TEAEs: Not related (100 mg QD, n = 6): 0 | Number of subjects (%) with TEAEs: Related (100 mg QD, n = 6): 0 | Number of subjects (%) with TEAEs: Severe (100 mg QD, n = 6): 0 | Number of subjects (%): Deaths (100 mg QD, n = 6): 0 | Number of subjects (%) with SAEs (300 mg BID, n = 6): 0 | Number of subjects (%) with TEAEs (300 mg BID, n = 6): 5 (83.3) | Number of subjects (%) with TEAEs: Leading to discontinuation (300 mg BID, n = 6): 1 (16.7) | Number of subjects (%) with TEAEs: Mild (300 mg BID, n = 6): 5 (83.3) | Number of subjects (%) with TEAEs: Moderate (300 mg BID, n = 6): 0 | Number of subjects (%) with TEAEs: Not related (300 mg BID, n = 6): 0 | Number of subjects (%) with TEAEs: Related (300 mg BID, n = 6): 5 (83.3) | Number of subjects (%) with TEAEs: Severe (300 mg BID, n = 6): 0 | Number of subjects (%): Deaths (300 mg BID, n = 6): 0 | Number of subjects (%) with SAEs (300 mg QD, n = 6): 0 | Number of subjects (%) with TEAEs (300 mg QD, n = 6): 1 (16.7) | Number of subjects (%) with TEAEs: Leading to discontinuation (300 mg QD, n = 6): 0 | Number of subjects (%) with TEAEs: Mild (300 mg QD, n = 6): 1 (16.7) | Number of subjects (%) with TEAEs: Moderate (300 mg QD, n = 6): 0 | Number of subjects (%) with TEAEs: Not related (300 mg QD, n = 6): 0 | Number of subjects (%) with TEAEs: Related (300 mg QD, n = 6): 1 (16.7) | Number of subjects (%) with TEAEs: Severe (300 mg QD, n = 6): 0 | Number of subjects (%): Deaths (300 mg QD, n = 6): 0 | Number of subjects (%) with SAEs (400 mg QD, n = 6): 0 | Number of subjects (%) with TEAEs (400 mg QD, n = 6): 5 (83.3) | Number of subjects (%) with TEAEs: Leading to discontinuation (400 mg QD, n = 6): 0 | Number of subjects (%) with TEAEs: Mild (400 mg QD, n = 6): 4 (66.7) | Number of subjects (%) with TEAEs: Moderate (400 mg QD, n = 6): 1 (16.7) | Number of subjects (%) with TEAEs: Not related (400 mg QD, n = 6): 1 (16.7) | Number of subjects (%) with TEAEs: Related (400 mg QD, n = 6): 4 (66.7) | Number of subjects (%) with TEAEs: Severe (400 mg QD, n = 6): 0 | Number of subjects (%): Deaths (400 mg QD, n = 6): 0 | Number of subjects (%) with SAEs (600 mg QD, n = 6): 0 | Number of subjects (%) with TEAEs (600 mg QD, n = 6): 3 (50.0) | Number of subjects (%) with TEAEs: Leading to discontinuation (600 mg QD, n = 6): 1 (16.7) | Number of subjects (%) with TEAEs: Mild (600 mg QD, n = 6): 2 (33.3) | Number of subjects (%) with TEAEs: Moderate (600 mg QD, n = 6): 0 | Number of subjects (%) with TEAEs: Not related (600 mg QD, n = 6): 0 | Number of subjects (%) with TEAEs: Related (600 mg QD, n = 6): 3 (50.0) | Number of subjects (%) with TEAEs: Severe (600 mg QD, n = 6): 1 (16.7) | Number of subjects (%): Deaths (600 mg QD, n = 6): 0 | tolerability: generally well tolerated | tolerability (listed as soticlestat): well tolerated in most healthy subjects up to 400 mg daily | Number of subjects (%) with SAEs (Soticlestat total, n = 30): 0 | Number of subjects (%) with TEAEs (Soticlestat total, n = 30): 14 (46.7) | Number of subjects (%) with TEAEs: Leading to discontinuation (Soticlestat total, n = 30): 2 (6.7) | Number of subjects (%) with TEAEs: Mild (Soticlestat total, n = 30): 12 (40.0) | Number of subjects (%) with TEAEs: Moderate (Soticlestat total, n = 30): 1 (3.3) | Number of subjects (%) with TEAEs: Not related (Soticlestat total, n = 30): 1 (3.3) | Number of subjects (%) with TEAEs: Related (Soticlestat total, n = 30): 13 (43.3) | Number of subjects (%) with TEAEs: Severe (Soticlestat total, n = 30): 1 (3.3) | Number of subjects (%): Deaths (Soticlestat total, n = 30): 0 | Number of subjects (%) with TEAEs [1]: 14 | Number of subjects (%) with TEAEs: Related [1]: 13 | clinical laboratory (including hormones), vital signs, physical examination, eye examination or electrocardiographic findings (all doses): No clinically significant findings | liver function test results (all doses): No subjects had abnormal liver function test results | number of TEAE events considered related to soticlestat (all doses): 31 | proportion of TEAEs transient and mild in intensity (all doses): 91% | serious AEs (all doses): No serious AEs were reported | proportion of TEAEs transient and mild in intensity (all doses, listed as soticlestat): over 90% | outcome of TEAEs (before study exit on day 15): reversible and resolved without treatment | TEAE leading to discontinuation (300 mg BID (cohort 3), study day 9): mild event of confusional state | TEAE leading to discontinuation (600 mg QD (cohort 4), study day 10): severe event of acute psychosis | total number of TEAEs reported (subjects administered soticlestat, all doses): 45
